# Data: PubChem BioAssay AID1046 (PCMD, 2008)
# Screen size: about 220,000 compounds; about 560 (0.25%) were called active.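 Rule for the calls: active = inhibition at or above 40%; inactive = inhibition below 40%.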 The entries come from a sample that favours actives as a whole.
# Biological target: Prothrombin (Homo sapiens) (UniProt P00734)
# Assay: human alpha-thrombin inhibitors, primary screen, counter-screen for coagulation protease inhibitor project, biochemical, 1536-well, fluorogenic AMC substrate (AID 1046);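 note: 0% = enzyme with no compound and 100% = wells without enzyme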
# Details: Boc-VPR-AMC fluorogenic substrate cleavage, at 5 µM, hits give high values
# How it was run: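 System: Human alpha-thrombin protein | Medium: pH 7.5 Tris (50 mM) with NaCl 150 mM, Tween 20 0.05% | Times: Enzyme reaction carried out at room temperature | Detection: AMC fluorescence, 355/460 nm | Evaluation: Percent inhibition scaled between no-compound controls and no-enzyme blanks | Benchmarks: Enzyme without compound as high, wells lacking enzyme as low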
row,Compound,inhibition
1,CC1=C(C)CC(C(=O)NNC(=O)c2ccccc2O)C(C(=O)O)C1 (stereo unspecified),-3.8% (inactive)
2,CCN1CC(CN(C)Cc2nc(-c3ccc(Cl)cc3)no2)CC1=O (stereo unspecified),-8.96% (inactive)
3,O=C(CSc1nc2ccccc2s1)Nc1ccc(C(=O)O)cc1,-1.16% (inactive)
4,O=C(Nc1nsc(-c2ccccc2)n1)c1ccncc1,3.88% (inactive)
5,CN(C(=O)c1c(Cl)cnn1C)C12CC3CC(CC(C3)C1)C2,-15.4% (inactive)
6,CC(=O)C1=C(O)C(=O)N(c2cccnc2)C1c1ccc([N+](=O)[O-])cc1 (stereo unspecified),2.53% (inactive)
7,Cc1cccc(NC(=S)NC23CN4CN(CN(C4)C2)C3)c1,53.8% (active)
8,CCN1CCN(c2nc(Nc3cc(OC)ccc3OC)nc(Nc3cc(OC)ccc3OC)n2)CC1,-2.15% (inactive)
9,CN1CCN(C(=O)C2C3C=CC(C3)C2C(=O)O)CC1 (stereo unspecified),-0.84% (inactive)
10,COC(=O)c1nc(NC(=O)c2ccccc2)n[nH]1,98.4% (active)
11,C/C(=N/NC(=O)c1ccc(NC(=O)c2ccc(F)cc2)cc1)c1ccccc1,3.8% (inactive)
12,Cc1c([N+](=O)[O-])c(N)nn1C,5.35% (inactive)
13,O=C(c1ccccc1Cl)N(Cc1ccccc1F)N1C(=O)CCCC1=O,-0.77% (inactive)
14,Nc1ccccc1Sc1cc(Cl)nnc1Cl,14.4% (inactive)
15,COC(=O)Cn1cc(C(=O)c2cccs2)c2ccccc21,47% (active)
16,O=C(Nc1nnc(COc2ccccc2)s1)Nc1ccccc1F,1.51% (inactive)

row,Compound,inhibition
1,O=C(Nc1cc2c3c(c1)C1CCCC1CN3CC1CCCC21)c1ccc([N+](=O)[O-])cc1 (stereo unspecified),101% (active)
2,Cc1ccc(C(=O)Nc2sc(Cc3ccc4c(c3)OCO4)c(C)c2C(N)=O)cc1,2.74% (inactive)
3,N#Cc1c(C(F)(F)F)cc(-c2cccs2)nc1N1CCCCC1,-5.35% (inactive)
4,CCC(C(=O)Nc1ccc(C(C)C)cc1)c1ccccc1 (stereo unspecified),-7.56% (inactive)
5,CC(C)Cc1ccc(C(C)C(=N)N)cc1 (stereo unspecified),-0.2% (inactive)
6,CCOC(=O)C1CCN(c2ccc(C(=O)O)cc2[N+](=O)[O-])CC1,-6.48% (inactive)
7,Cc1nc(N2CCCC2C(=O)O)c2oc3ccccc3c2n1 (stereo unspecified),2.84% (inactive)
8,CCO[C@@H]1OC(C(=O)NC2CC2)=C[C@H](C)[C@H]1CCCO,-5.9% (inactive)
9,CCCC/C(C)=N/NC(=O)NC1CCCCC1,-6.13% (inactive)
10,CCN1CCN(C(=O)/C=C\C(=O)O)CC1,-0.06% (inactive)
11,CCOC(=O)CSc1nc(C)cc2c1C(=O)OC2,-3.04% (inactive)
12,CC1CN(S(=O)(=O)c2ccc(C(=O)NN3CCN(C)CC3)cc2)CC(C)O1 (stereo unspecified),-9.4% (inactive)
13,O=C(Cc1ccccc1)n1nc(-c2ccccc2)nc1NCc1ccco1,75.1% (active)
14,O=C1/C(=C\c2cccnc2)CN(Cc2ccccc2)C/C1=C\c1cccnc1,10.5% (inactive)
15,O=S(=O)(c1cccc(C(F)(F)F)c1)N1CCN(c2cnccn2)CC1,2.6% (inactive)
